CHRM4 PAM = potentiates acetylcholine response at human M4 receptor. P08173. CHO-K1 hM4/Gqi5, Fluo-8 calcium fluorescence, ACh EC20; 0% = ACh EC20, 100% = maximal ACh. activation, % at 3 µM. hit rate 0.4% among 360,000;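 active = activation above its plate's cutoff, the mean activation of sample wells plus 3 SD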
M5 antag = blocks acetylcholine activation of human M5 receptor; CHO-hM5 cells, Fluo-8 calcium fluorescence, ACh EC80; inhibition, % at 3 µM; hit rate 0.59% among 360,000; AID 624040;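 active = inhibition above a per-plate cutoff, the mean of that plate's test compounds plus 3 SD, cut at about 27% in these data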;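 note: 0% = acetylcholine EC80 with DMSO and 100% = DMSO without agonist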
Target sequence (P08912 whole entry, looked up): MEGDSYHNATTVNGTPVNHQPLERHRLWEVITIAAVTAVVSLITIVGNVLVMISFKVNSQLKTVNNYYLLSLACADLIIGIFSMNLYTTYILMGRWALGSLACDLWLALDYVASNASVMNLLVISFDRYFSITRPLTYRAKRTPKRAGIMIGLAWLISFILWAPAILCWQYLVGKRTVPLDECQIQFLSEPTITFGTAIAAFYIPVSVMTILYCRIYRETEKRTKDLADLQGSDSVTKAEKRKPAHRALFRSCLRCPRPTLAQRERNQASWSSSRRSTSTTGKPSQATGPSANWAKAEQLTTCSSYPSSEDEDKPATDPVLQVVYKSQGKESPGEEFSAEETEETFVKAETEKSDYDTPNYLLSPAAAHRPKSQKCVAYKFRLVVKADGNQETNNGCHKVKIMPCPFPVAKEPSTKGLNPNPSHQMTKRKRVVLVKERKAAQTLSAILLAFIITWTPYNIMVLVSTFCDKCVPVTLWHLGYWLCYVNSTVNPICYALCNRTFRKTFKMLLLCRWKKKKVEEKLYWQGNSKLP
M5 PAM = potentiates acetylcholine response at human M5 receptor | CHO-K1 hM5, Fluo-8 calcium, ACh EC20 PAM; 0% = ACh EC20, 100% = ACh EC100 | activation, % at 3 µM | hit rate 0.3% among 360,000;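 active = activation above the run cutoff, the mean activation of all test compounds plus 3 SD, cut at about 18% in these data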
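Replicates: One well per compound, no replicates | System: Human M5 receptor in CHO-K1 cells | Benchmarks: Low control EC20 acetylcholine (0%), high control EC100 acetylcholine (100%) | Probe or stimulus: Acetylcholine, EC20 level | Times: Fluo-8 loading 80 min at 37 °C plus 30 min room temperature | Signal: Intracellular calcium via Fluo-8 fluorescence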
M4 ag = CHRM4 agonism in calcium assay; P08173; CHO-K1 hM4/Gqi5, Fluo-8 calcium fluorescence; vehicle 0%, full acetylcholine response 100%; activation, % at 3 µM; hit rate 0.14% among 360,000; AID 624127;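 active = activation above the run mean over all test wells plus 3 SD, cut at about 32% in these data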;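 note: peak over basal fluorescence ratio per well then scaled between controls; 0% = DMSO wells and 100% = acetylcholine at EC100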
CHRM4 antagonist = blocks acetylcholine activation of human M4 receptor; P08173; CHO-hM4 cells, ACh EC80, Fluo-8 calcium fluorescence; inhibition, % at 3 µM; hit rate 0.73% among 360,000;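 active = inhibition above its plate's cutoff, the mean inhibition of sample wells plus 3 SD, cut at about 27% in these data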;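 note: 0% = acetylcholine EC80 with DMSO and 100% = DMSO without agonist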
CHRM5 agonist = CHRM5 agonism in calcium assay; P08912; AID 624037; activation, % at 3 µM; CHO-K1 hM5 cells, Fluo-8 calcium fluorescence; 0% DMSO wells, 100% maximal acetylcholine response; hit rate 0.19% among 360,000;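 active = activation above the run's mean over test compounds plus 3 SD, cut at about 23% in these data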;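 note: signal is peak over basal fluorescence ratio across the kinetic read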
An asterisk follows results filed as active. An excerpt weighted towards active compounds, which were near 1.8% of everything screened.

SMILES	CHRM4 PAM	M5 antag	M5 PAM	M4 ag	CHRM4 antagonist	CHRM5 agonist
COc1ccc2noc3c2c1C(=O)c1ccccc1-3	-21.6	27.9*	-17.0	59.3*	36.5*	51.4*
Cc1cc(N2C(=O)C(=O)/C(=C(/O)c3ccc(F)cc3)C2c2ccc(F)cc2)no1 (configuration not stated)	11.9	-12.1	21.1*	0.0	1.9	-0.3
Cc1c(C=O)c2ccccn2c1C(=O)c1ccccc1Cl	-17.4	15.0	-10.4	0.4	55.1*	-2.6
CCCCN1C(=O)C(CC(=O)NC2CCCCC2)CC(C(=O)N(C(C)C)C(C)C)=C1C (configuration not stated)	10.4	3.3	-1.6	1.0	-11.0	-0.3
CCOC(=O)N1CCN(C(=O)c2cc3c(s2)-c2ccccc2OC3)CC1	24.4*	-5.7	-7.7	12.2	-24.7	1.1
Cc1ccc(C(=O)CSc2nc3cc(S(=O)(=O)N4CCOCC4)ccc3o2)cc1	6.8	-11.1	19.4*	1.3	-9.1	-0.2
CC(C)n1nc(C(=O)OCC(=O)N2CC(=O)Nc3ccccc32)c2ccccc2c1=O	19.6*	1.6	2.5	1.8	-16.9	3.5
CC(C)NC(=O)c1cc(C2CCCCN2C(=O)c2ccc(C#N)cc2)on1 (configuration not stated)	11.2	3.9	-3.7	2.0	-12.6	0.5
COc1cccc(NC(=O)CN(C)C(=O)c2cc(-c3ccccc3)nn2-c2ccccc2)c1	18.1*	4.9	-3.5	4.3	-15.3	-2.4
COc1ccc(-c2cc(C(=O)OCC(=O)c3cccc([N+](=O)[O-])c3)c3cc(C)ccc3n2)cc1	23.0*	13.3	17.1	2.8	-7.9	4.2
CC1(C(=O)NS(=O)(=O)Cc2cccc(Cl)c2)CCN1C(=O)c1ccc(C2CCCCC2)cc1 (configuration not stated)	3.3	-4.4	0.9	0.1	-1.6	1.1
O=C(CSc1nc2ccccc2o1)N1c2ccccc2Sc2ccc(C(F)(F)F)cc21	-1.3	-5.6	-1.1	-0.2	3.8	-0.6
COc1ccnc(Oc2ccccc2)c1C(=O)N/C=N/OCc1ccc(F)cc1Cl	-12.8	13.5	-16.2	35.0*	20.2	5.6
CN(C)c1ccc(/C=N/NC(=S)NCc2ccccc2)cc1	-4.1	1.9	-6.8	0.8	-8.6	-4.7
Cc1ccc(/C=N/N2CCN(Cc3ccc(Cl)cc3)CC2)o1	-2.5	5.9	-2.5	4.7	30.9*	-2.1
CC(=O)Nc1c(NC(C)C)c2ccccc2oc1=O	9.4	-1.6	21.8*	0.4	-2.3	-1.5
CCC(=O)Nc1ccc(S(=O)(=O)NC[C@H]2O[C@@H](n3cnc4c(=O)[nH]c(N)nc43)[C@H](O)[C@@H]2O)cc1	1.8	12.6	-0.7	-0.2	0.9	1.3
O=c1ccn(C2CCCCC2)c(=O)[nH]1	10.2	4.0	-3.9	0.9	-10.4	1.6
COc1ccc(OC)c(S(=O)(=O)NC(=O)C2(C)CCN2C(=O)Cc2ccccc2)c1 (configuration not stated)	10.3	-2.1	3.5	-0.7	-10.9	-0.5
Cc1cc([N+](=O)[O-])nn1CC(=O)N/N=C/c1ccccc1O	-9.0	2.4	1.1	0.4	-0.3	0.9
CCCOc1ccc(C(=O)NNC(=S)NC(=O)c2cccs2)cc1	-16.4	41.9*	-16.8	109.7*	63.2*	72.0*
CCN(C(=O)COC(=O)c1c(-c2ccccc2)noc1C)C1CCS(=O)(=O)C1 (configuration not stated)	2.6	-4.5	5.3	-0.2	-1.4	-1.2
COC(=O)c1ccc(NC(=O)Nc2ccc(F)c(Cl)c2)cc1	-8.4	30.7*	-20.8	24.6	8.7	14.6
COc1cc(NC(=O)c2ccc(F)cc2)c(OC)cc1Cl	-2.0	-4.1	10.1	-1.3	-4.7	-13.8
CC(=O)Nc1cc(-c2cccc(C(=O)N(C)C)c2)cn2c(-c3ccc(C(C)=O)cc3)cnc12	-5.7	-12.4	1.9	6.0	2.5	3.6
SMILES	CHRM4 PAM	M5 antag	M5 PAM	M4 ag	CHRM4 antagonist	CHRM5 agonist
O=C(Nc1nnc(-c2cccs2)o1)c1cccc(C(F)(F)F)c1	-2.6	4.1	-16.0	65.5*	-3.7	15.1
COc1ccc(-c2sc3ccccc3c2-c2ccc(OC)cc2F)cc1	-5.1	-5.6	-3.2	0.0	1.4	2.8
O=C1CCCN1c1ccc(S(=O)(=O)Nc2cccnc2)cc1	5.9	-9.0	1.0	1.3	3.0	-8.4
COc1ccc(NC(=O)Nc2ccc3c(c2)C(=O)N([C@H](C)CO)C[C@@H](C)[C@@H](CN(C)C(=O)C2CCCCC2)OCCCC[C@H](C)O3)cc1	-4.1	8.8	-1.5	-0.2	6.4	0.5
Cc1c(N2C(=O)/C(=C/c3ccc(N(C)C)cc3)N(C)C2=S)c(=O)n(-c2ccccc2)n1C	-1.0	19.5	-17.8	4.1	3.0	33.6*
O=C(Nc1ccc(F)cc1F)Nc1csc2ccccc12	-13.4	32.8*	-31.2	11.9	6.1	-1.8
COC(=O)/C=C1\OCc2cc(OCc3ccccc3)ccc21	6.3	-0.9	4.9	6.1	-7.5	4.1
Cc1ccc(F)c(S(=O)(=O)NC(=O)C2(C)CCN2C(=O)C/C=C/c2ccccc2)c1 (configuration not stated)	1.0	-5.8	-1.5	1.0	3.8	0.8
O=c1[nH]c(C2CCCN(S(=O)(=O)c3ccccc3Cl)C2)nc2c1nnn2Cc1ccc2c(c1)OCCO2 (configuration not stated)	-7.7	-6.1	-2.5	2.6	-8.6	-6.0
COCCn1c(=NC(=O)/C=C/c2cccs2)sc2cc(NC(C)=O)ccc21	21.4*	6.7	-2.7	4.2	-1.5	2.5
OC(c1ccccc1)(c1ccccc1)C1CCN(CCCOc2cccc(OC(F)(F)F)c2)CC1	-12.8	5.4	-15.9	17.5	32.1*	-0.3
Cc1c(-c2ccccc2)[n+](=O)c(-c2ccc(Br)cc2)c(C)n1[O-]	-5.2	2.9	3.0	1.5	0.3	1.2
CC1(C)N=C(N)N=C(N)N1c1ccc(CCCCc2ccccc2)cc1	-9.0	40.9*	-19.9	-0.5	9.0	-3.7
COCC(C)NC(=O)c1ccc(CN2CCc3ccccc3C2)cc1 (configuration not stated)	-16.1	10.9	-4.6	0.7	28.2*	-9.4
CCN(CC)c1ccc2nc3ccccc3[n+](CC)c2c1	-14.0	-5.3	6.0	-0.3	27.4*	-21.7
CCn1c(Cl)c(C=O)s/c1=N\S(=O)(=O)c1ccccc1	-35.1	32.7*	-17.7	2.2	73.8*	-9.5

From PubChem
